This is a sample that favours compounds with a hit; in the whole collection about 2% have one here.
PLCg1 inh: inhibitors of human phospholipase C gamma1 | P19174 | purified PLC-gamma1, fluorogenic substrate, fluorescence | inhibition, % at 12.2 µM | 370,000 compounds, 0.84% hits | AID 720700; in the data active means inhibition above about 9.5%
Target sequence (P19174 whole entry, looked up): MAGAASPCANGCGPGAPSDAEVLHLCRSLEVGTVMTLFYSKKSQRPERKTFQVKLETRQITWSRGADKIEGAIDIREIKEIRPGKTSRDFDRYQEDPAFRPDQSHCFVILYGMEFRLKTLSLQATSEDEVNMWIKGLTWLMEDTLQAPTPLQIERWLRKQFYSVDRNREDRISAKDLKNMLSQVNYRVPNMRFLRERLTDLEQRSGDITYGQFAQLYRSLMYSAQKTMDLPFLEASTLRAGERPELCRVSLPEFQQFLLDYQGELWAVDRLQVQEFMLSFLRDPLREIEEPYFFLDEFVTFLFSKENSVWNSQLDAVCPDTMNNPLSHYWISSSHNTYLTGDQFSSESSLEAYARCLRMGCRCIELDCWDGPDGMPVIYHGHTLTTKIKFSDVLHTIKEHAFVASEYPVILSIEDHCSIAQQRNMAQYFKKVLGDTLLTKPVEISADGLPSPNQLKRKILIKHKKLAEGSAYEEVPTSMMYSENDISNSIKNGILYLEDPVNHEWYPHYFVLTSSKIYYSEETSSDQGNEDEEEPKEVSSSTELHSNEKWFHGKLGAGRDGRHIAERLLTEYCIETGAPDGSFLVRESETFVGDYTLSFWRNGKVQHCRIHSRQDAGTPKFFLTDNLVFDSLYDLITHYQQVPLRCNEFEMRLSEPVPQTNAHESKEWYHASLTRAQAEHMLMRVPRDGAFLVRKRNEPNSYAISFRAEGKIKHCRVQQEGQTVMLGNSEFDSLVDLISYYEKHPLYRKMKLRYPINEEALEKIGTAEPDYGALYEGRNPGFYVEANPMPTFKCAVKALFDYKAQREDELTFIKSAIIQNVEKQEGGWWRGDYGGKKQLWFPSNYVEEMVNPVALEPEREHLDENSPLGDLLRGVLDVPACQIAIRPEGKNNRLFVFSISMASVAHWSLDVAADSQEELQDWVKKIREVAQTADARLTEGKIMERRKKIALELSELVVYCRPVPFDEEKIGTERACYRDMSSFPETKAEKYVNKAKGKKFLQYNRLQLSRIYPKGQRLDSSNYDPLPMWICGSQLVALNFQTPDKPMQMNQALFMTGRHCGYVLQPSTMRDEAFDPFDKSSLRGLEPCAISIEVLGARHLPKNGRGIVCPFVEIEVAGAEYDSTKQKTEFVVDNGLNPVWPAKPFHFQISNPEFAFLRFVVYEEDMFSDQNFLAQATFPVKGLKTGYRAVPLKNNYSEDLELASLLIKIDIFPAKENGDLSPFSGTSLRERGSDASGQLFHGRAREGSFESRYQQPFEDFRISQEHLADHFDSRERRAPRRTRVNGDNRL
PLC-beta3 inh: PLC-beta3 (human) inhibition, primary screen; Q01970; Purified PLC-beta3, fluorogenic substrate, fluorescence; inhibition, % at 12.2 µM; 370,000 compounds, 0.18% hits; AID 720704; in the data active means inhibition above about 11%;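 further: 0% = median of compound wells on plate and 100% = full blocker control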
IMP-1 inh-1: inhibitors of Pseudomonas aeruginosa IMP-1 metallo-beta-lactamase; purified IMP-1, nitrocefin hydrolysis, epi-absorbance fluorescence; inhibition, % at 5.6 µM; 290,000 compounds, 0.45% hits;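 active means inhibition above the mean plus 3 SD of all compounds in the same screening run, cut at about 4.5% in these data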;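 further: 0% = IMP-1 with DMSO and 100% = DMSO wells lacking enzyme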
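Assay system: purified IMP-1; Quantity: IMP-1 0.2 nM before substrate addition; Medium: HEPES buffer pH 7.1 with ZnSO4 and Brij 35; Incubation: 15 min enzyme–compound preincubation, then 25 min nitrocefin reaction, 25 °C; Signal: fluorescence quenching readout, ex 480/em 530 nm; Controls: DMSO with and without IMP-1; Repeats: singlicate testing.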
PvdQ inh: P. aeruginosa PvdQ acylase inhibition; purified PvdQ acylase, fluorescence plate reader; inhibition, % at 10 µM; 340,000 compounds, 0.063% hits; in the data active means inhibition above about 30%, passing the limit was not always enough;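 further: 0% = vehicle neutral wells and 100% = reference inhibitor wells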
VIM-2 inhibitor: inhibitors of Pseudomonas aeruginosa VIM-2 metallo-beta-lactamase; 290,000 compounds, 0.89% hits; inhibition, % at 5.6 µM; purified VIM-2, nitrocefin hydrolysis, epi-absorbance fluorescence;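 active means inhibition above the mean of all tested compounds plus 3 SD, cutoff set per screening run, cut at about 7.5% in these data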;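 further: red hydrolysis product quenches plate fluorescence so inhibitors raise well fluorescence; 0% = enzyme with DMSO and 100% = DMSO without enzyme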
IMP-1 inh-2: blocks IMP-1 metallo-beta-lactamase in VIM-2 selectivity screen; purified IMP-1, nitrocefin hydrolysis, epi-absorbance fluorescence; inhibition, % at 5.6 µM; shares compounds with VIM-2 inhibitor; AID 1856; 1,300 tested, under 10 active; call rule not given here;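 further: 0% = enzyme with vehicle and 100% = vehicle without enzyme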
VIM-2 FRET inh: inhibits VIM-2 in FRET assay to exclude epi-absorbance artifacts; AID 1857; purified VIM-2, CCF2 FRET substrate hydrolysis; 1,300 compounds, 23% hits; inhibition, % at 5.6 µM; shares compounds with VIM-2 inhibitor;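 active means inhibition above the mean of all tested compounds plus 3 SD, cut at about 19% in these data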;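 further: 0% = VIM-2 plus DMSO and 100% = no enzyme wells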
TEM-1 counter: TEM-1 inhibition, counter-screen for VIM-2 inhibitors. shares compounds with VIM-2 inhibitor. AID 1866. 1,300 compounds, 3% hits. inhibition, % at 5.6 µM. Purified TEM-1, nitrocefin hydrolysis, epi-absorbance fluorescence;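 active means inhibition above that campaign's mean inhibition plus 3 SD, cut at about 0.46% in these data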;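 further: 0% = TEM-1 with DMSO and 100% = TEM-1 with 100 µM potassium clavulanate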
VIM-2 inh conf: confirmation of P. aeruginosa VIM-2 metallo-beta-lactamase inhibitors; shares compounds with VIM-2 inhibitor; purified VIM-2, nitrocefin hydrolysis, epi-absorbance; inhibition, % at 5.6 µM; 1,300 compounds, 96% hits;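 active means inhibition of the VIM-2 beta-lactamase enzyme above about 11% from the earlier first-round screen, limit read from the data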;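 further: 0% = VIM-2 with DMSO and 100% = buffer wells without enzyme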
Numbers without * were called inactive; i = inactive; x = no result given.

SMILES	PLCg1 inh	PLC-beta3 inh	IMP-1 inh-1	PvdQ inh	VIM-2 inhibitor	IMP-1 inh-2	VIM-2 FRET inh	TEM-1 counter	VIM-2 inh conf
CCN(CC)C(=O)CC[C@H]1CC[C@]2(CCCN(C(=O)c3cccnc3)C2)O1	-2	0	x	x	x	x	x	x	x
COc1ccc(-c2coc3c(C)c4oc(=O)c(CC(=O)O)c(C)c4cc23)cc1	-40	-76	2	-8	16*	2	-3	-10	22*
COc1ccc2c(c1)CCCN2C(=O)C1CCCN(S(=O)(=O)c2ccc(Br)s2)C1 (centres undefined)	1	-1	x	x	x	x	x	x	x
COCC(C)NC(=O)c1cc2cccc([N+](=O)[O-])c2[nH]1 (centres undefined)	3	-5	-4	6	21*	-4	39*	-5	23*
CCCn1c2ccc(C)cc2c2nnc(SCCN3CCCCC3)nc21	-1	-9	-1	-4	22*	-3	-8	-6	21*
O=C(c1ccc(-n2cccc2)cc1)N1CCN(Cc2ccccc2)CC1	4	4	-1	9	-1	x	x	x	x
Cc1ccc(NC(=O)C(C)Sc2nnc(-c3cccnc3)n2-c2ccccc2)cc1 (centres undefined)	1	1	-3	-10	-4	x	x	x	x
CC(=O)c1cccc(Nc2nc3ccccc3n3cnnc23)c1	-24	-32	-3	-17	14*	-2	-4	-3	25*
O=C(NCc1cccc(C(F)(F)F)c1)O[C@H]1CC[C@@]23CCCN2C(=O)CCC[C@H]3C1	-1	0	x	x	x	x	x	x	x
CCn1c(-c2nn(-c3ccc(C)cc3)ccc2=O)n[nH]c1=S	0	0	-3	9	14*	-3	33*	-7	22*
S=c1[nH]nc(-c2cccnc2)n1C1CCCCC1	1	4	-5	10	16*	-3	45*	-8	26*
CCOc1ccc2c(c1)N(C(=O)CN1C(=O)CCC1=O)C(C)(C)C=C2C	1	5	-3	-6	-2	x	x	x	x
Oc1ccc(Nc2ncnc3c2oc2ccccc23)cc1	-4	-18	-2	-5	3	x	x	x	x
c1cn(-c2ccc(-c3ccnc4ncnn34)cc2)cn1	0	0	-1	-12	45*	-3	2	-4	63*
CCCn1c2ccc(C)cc2c2nnc(SCCN3CCOCC3)nc21	-4	-15	-1	-12	17*	-3	3	-7	27*
CCOP(=O)(OCC)C(NC(=O)Nc1ccc(Cl)cc1)C(N)=O (centres undefined)	-2	-1	-2	22	-6	x	x	x	x
CCCc1cc(=O)oc2cc(C)cc(OCC(=O)NCCCn3ccnc3)c12	-131	-245	-4	-7	24*	-2	-9	-5	39*
CCN(CC)CCCCNc1ncc2cc(-c3cc(OC)cc(OC)c3)c(NC(=O)NC(C)(C)C)nc2n1	-265	-371	-3	-8	17*	-4	5	-7	25*
Cc1ccc(S(=O)(=O)N2CCCC2C(=O)N2CCc3ccccc3C2)cc1C (centres undefined)	-2	0	x	x	x	x	x	x	x
Cc1cccn2c(=O)c3cc(C(=O)NCCc4ccccc4)c(=N)n(CCCn4ccnc4)c3nc12	-269	-364	-1	-19	14*	-2	-39	-6	51*
O=C1c2ccccc2C(=O)N1c1ccc(Cl)cc1	x	x	-4	x	-6	x	x	x	x
C[C@H](CO)N1C[C@H](C)[C@@H](CN(C)C(=O)Nc2ccc(C(F)(F)F)cc2)Oc2c(NS(=O)(=O)c3ccc(F)cc3)cccc2C1=O	3	6	x	12	x	x	x	x	x
CCCCN(C)C(=O)c1cc2c(Cl)nc3ccccc3c2s1	2	-5	-2	-12	13*	-3	2	-4	19*
NC(=O)SCC(=O)Nc1ccccc1C(=O)O	-2	-5	0	-19	13*	1	50*	-5	31*
Cc1cc(NCC2CCCO2)n2c(nc3ccccc32)c1C#N (centres undefined)	-464	i	-2	-1	13*	-2	-9	-4	38*
SMILES	PLCg1 inh	PLC-beta3 inh	IMP-1 inh-1	PvdQ inh	VIM-2 inhibitor	IMP-1 inh-2	VIM-2 FRET inh	TEM-1 counter	VIM-2 inh conf
Cc1cccc(N(CC(N)=O)C2SC(=O)N(c3ccccc3)C2=O)c1 (centres undefined)	2	1	6.6*	-3	-2	x	x	x	x
Cc1n[nH]c(=S)n1-c1cccc(Cl)c1	-2	-2	-1	-16	14*	-3	36*	-7	23*
COc1cc2c(cc1OC)C(C)N(C(=O)c1nccnc1C(=O)O)CC2 (centres undefined)	-9	-13	-2	-3	20*	-3	43*	-6	33*
C[C@@H]1O[C@@H](n2c3ccc(Cl)cc3c3ccc4c5cc(Cl)ccc5[nH]c4c32)[C@H](O)[C@H](O)[C@H]1O	-7	-10	x	x	x	x	x	x	x
CN1[C@@H](Cc2ccccc2)COc2cc(N3CCCC3)ccc2S1(=O)=O	-1	-2	x	x	x	x	x	x	x
CN(CCO)c1cc(N(C)CCO)c([N+](=O)[O-])cc1[N+](=O)[O-]	5	10	-4	13	-3	x	x	x	x
CCCCCCCC(=O)N[C@H]1CC[C@@]23CCCN2C(=O)CCC[C@H]3[C@H]1C	5	4	x	x	x	x	x	x	x
COC(=O)C1=C(C)N(Cc2ccc(C(F)(F)F)cc2)C(=NCc2ccccc2)NC1c1cccc(Cl)c1 (centres undefined)	8	3	x	x	x	x	x	x	x
CN(C)c1ccc(N=Nc2ccccc2C(=O)OCC(=O)NC2CCCC2)cc1	5	1	-8	12	-3	x	x	x	x
CC(=O)N1CCN(c2ccc(Nc3ncnc4c3oc3ccccc34)cc2)CC1	-20	-27	2	-5	69*	-3	0	-3	82*
CCn1c(=O)c2cc(C(=O)NCCC(C)C)sc2c2ccccc21	-5	-14	-2	-1	5	x	x	x	x
Cc1cccc(-n2c(C)n[nH]c2=S)c1C	2	4	-3	-6	12*	-4	40*	-6	24*
CCN(CC)CCNC(=O)c1cc2c(=O)n(C)c3ccccc3c2s1	-187	-234	-2	8	18*	-2	8	-6	26*
COc1ccc(Cn2ccc3ccc(-c4ccc5ccn(Cc6ccc(C#N)cc6)c5c4)cc32)cc1	-40	-62	x	x	x	x	x	x	x
O=C1c2ccccc2C(=O)c2c(NCCCN(CCO)CCO)cccc21	3	0	-4	-2	22*	-4	-3	-13	36*
CN(CCNC(=O)c1cc2c(=O)n(C)c3ccccc3c2n1C)Cc1ccccc1	2	4	-1	-10	17*	-4	2	-8	26*
C[C@@H](CO)N(Cc1cn(Cc2ccccc2)nn1)S(=O)(=O)c1ccccc1Br	-2	-1	x	x	x	x	x	x	x

Screening data from PubChem.
